Measurements reported in PMC3040411 (Bioorganic & medicinal chemistry letters, 2010).

How the values were obtained:
[1] = biological target: Recombinant ATX (Homo sapiens, UniProt Q13822); type: biochemical; conditions: for Mechanism of ATX inhibition: assigned by lowest averaged percent residuals of curve fitting
Outline: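 Recombinant autotaxin ([…]) with test compound at various concentrations, in pH 8.0 Tris-HCl 50 mM buffer with NaCl 140 mM, KCl 3 mM, MgCl2 and CaCl2 1 mM each, and fatty-acid-free BSA 15 μM; LPA 18:1 as positive control. Fluorescence (ex 485/em 538 nm) read at start and after 2 h, 37 °C; activity as percent of vehicle, triplicate wells. For mechanism, FS-3 varied 0.3–20 μM at three inhibitor levels; competitive, uncompetitive, mixed and non-competitive models fitted simultaneously to give Ki.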

[2] = biological target: LPA5 (Homo sapiens, UniProt Q9H1C0); assay: LPA5-mediated calcium mobilization in B103 cells stably expressing LPA5; type: cell-based; conditions: concentrations above 1 μM, p < 0.05
Sequence of LPA5 (Q9H1C0 whole entry, species assumed): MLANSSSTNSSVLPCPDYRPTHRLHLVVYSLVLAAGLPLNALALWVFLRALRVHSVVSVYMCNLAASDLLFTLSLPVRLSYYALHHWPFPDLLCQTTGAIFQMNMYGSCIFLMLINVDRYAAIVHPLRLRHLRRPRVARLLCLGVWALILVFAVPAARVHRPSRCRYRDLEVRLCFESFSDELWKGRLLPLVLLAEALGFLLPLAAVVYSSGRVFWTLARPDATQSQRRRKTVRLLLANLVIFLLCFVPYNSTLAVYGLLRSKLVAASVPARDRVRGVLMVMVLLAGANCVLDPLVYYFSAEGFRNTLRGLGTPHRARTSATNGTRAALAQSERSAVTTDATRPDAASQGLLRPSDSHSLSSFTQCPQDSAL

[3] = tested on: LPA1 GPCR; conditions: cited from earlier work
[4] = tested on: LPA2 GPCR; conditions: cited from earlier work

Molecule	Mechanism of ATX inhibition [1]	Efficacy for LPA5-mediated calcium mobilization compared with R-3-CCPA [2]	Potency in ATX inhibition relative to S-3-CCPA ([1]; FS-3 1 μM, 2 hours at 37 °C)	LPA1 GPCR activation [3]	LPA2 GPCR activation [4]
CCCCCCCCCCCCCCCCCC(=O)OC[C@@H]1CCP(=O)([O-])O1.[Na+] [S-3-CCPA]	mixed mode	significantly higher			
CCCCCCCCCCCCCCCCCC(=O)OC[C@H]1CCP(=O)([O-])O1.[Na+] [R-3-CCPA]	mixed mode		approximately 2 fold		
1-acyl-2,3-glycerophosphate [CPA]				weak agonist	weak agonist
